The nature of test [1]: Inhibition of beta-lactamase CTX-M9a using nitrocefin as substrate after 30 mins by spectrophotometric analysis. Summed up:
(§1)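 Substrate level differed between class A and class C enzymes. Fraction inhibited was taken as the rate with inhibitor over the rate without. IC50 was read from log[inhibitor] dose–response curves.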

The nature of test [2]: Inhibition of beta-lactamase TEM1 using nitrocefin as substrate after 30 mins by spectrophotometric analysis. The procedure, abridged:
as §1

Another test concerns the target Beta-lactamase (Enterobacter cloacae, UniProt P05364). Kind of test: Inhibition of Enterobacter cloacae P99 beta-lactamase AmpC P99 using nitrocefin as substrate after 30 mins by spectrophotometric analysis. The procedure, abridged: as §1
The nature of test [3]: Inhibition of beta-lactamase CMY-2 using nitrocefin as substrate after 30 mins by spectrophotometric analysis. The procedure, abridged:
as §1

For test [4], the target named is Beta-lactamase (Enterobacter cloacae) (UniProt P05364). Kind of test: Inhibition of Enterobacter cloacae P99 beta-lactamase AmpC P99 assessed as potentiation of ceftazidime-mediated antibacterial activity at 8 ug/ml.
Test [5] can be described thus: Inhibition of beta-lactamase CMY-2 expressed in Escherichia coli SYN2549 assessed as potentiation of ceftazidime-mediated antibacterial activity at 8 ug/ml.

Drawing on ChEMBL document CHEMBL1759993, “Synthesis and SAR of novel benzoxaboroles as a new class of β-lactamase inhibitors” (Bioorg Med Chem Lett, 2011), this text covers Ki and Activity for 26 compounds.

Calls of active or inactive are those of the source. The rule behind the calls is not given here.

Chain of Beta-lactamase (P05364 whole entry): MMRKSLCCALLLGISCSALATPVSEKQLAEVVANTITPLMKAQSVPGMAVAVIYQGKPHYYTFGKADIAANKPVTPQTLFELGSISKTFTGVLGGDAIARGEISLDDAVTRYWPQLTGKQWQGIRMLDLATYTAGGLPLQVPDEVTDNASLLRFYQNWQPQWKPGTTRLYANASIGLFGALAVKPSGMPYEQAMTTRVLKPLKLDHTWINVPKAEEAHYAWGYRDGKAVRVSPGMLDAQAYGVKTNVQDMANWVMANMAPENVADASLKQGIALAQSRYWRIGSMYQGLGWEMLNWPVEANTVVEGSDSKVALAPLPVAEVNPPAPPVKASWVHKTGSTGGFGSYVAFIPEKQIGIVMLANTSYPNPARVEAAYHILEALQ
Chain of Beta-lactamase (Enterobacter cloacae) (P05364 21-381 limits assumed): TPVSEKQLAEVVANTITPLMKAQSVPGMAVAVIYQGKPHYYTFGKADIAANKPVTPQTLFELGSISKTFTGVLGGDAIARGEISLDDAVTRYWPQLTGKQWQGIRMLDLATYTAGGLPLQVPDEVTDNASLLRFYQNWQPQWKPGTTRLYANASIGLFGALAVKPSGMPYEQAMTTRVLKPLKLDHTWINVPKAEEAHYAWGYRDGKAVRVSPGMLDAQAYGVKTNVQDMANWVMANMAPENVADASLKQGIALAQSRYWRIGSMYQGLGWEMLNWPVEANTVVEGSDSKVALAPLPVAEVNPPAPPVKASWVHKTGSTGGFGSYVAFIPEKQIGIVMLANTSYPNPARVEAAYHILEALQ

As usually defined, the Ki is a dissociation constant, usually derived from enzyme kinetics or from competition with a known ligand. `OB1OCc2ccc(Nc3ccccc3)cc21`: the Ki in test [1] is above 32 µM; in test [2] it was above 37 µM; on Beta-lactamase it was 4.73 µM; in test [3], 13.8 µM.

The compound `NCc1cccc(Oc2ccc3c(c2)B(O)OC3)c1` registered a Ki at Beta-lactamase of 3.33 µM. This counts as single-digit micromolar.

As to `CCOC(=O)c1ccc(Oc2ccc3c(c2)B(O)OC3)cc1`, the Ki in test [1] is above 32 µM; in test [2], 3.11 µM; at Beta-lactamase, 5.55 µM.

Take `O=C(c1ccccc1)c1ccc2c(c1)B(O)OC2`: the Ki was above 32 µM in test [1], 10.6 µM in test [2], 28.5 µM at Beta-lactamase and 46.9 µM in test [3].

For the compound `COc1cccc(Oc2ccc3c(c2)B(O)OC3)c1`, the Ki came out at 1.1 µM in test [1], 1.4 µM in test [2], 1.35 µM on Beta-lactamase and 2.65 µM in test [3].

Regarding `CN(C)Cc1cccc(Oc2ccc3c(c2)B(O)OC3)c1`, at Beta-lactamase, the Ki was found to be 7.72 µM. This counts as single-digit micromolar.

On to `O=C(O)c1cnc(Oc2ccc3c(c2)B(O)OC3)cn1`, for which the Ki was above 32 µM in test [1], 20.4 µM in test [2] and 0.02 µM on Beta-lactamase. In addition, the outcome in test [4] and in test [5] was Active.

`OB1OCc2ccc(Sc3ccccc3)cc21`: the Ki in test [1] was above 32 µM; in test [2] it was 1.76 µM; at Beta-lactamase, 9.09 µM; in test [3], 12.7 µM.

Consider `OCc1cccc(Oc2ccc3c(c2)B(O)OC3)c1`, for which the Ki came out at 1.92 µM in test [1], 1.36 µM in test [2], 8.4 µM on Beta-lactamase and 8.43 µM in test [3].

On to `OB1OCc2ccc(Cc3ccccc3)cc21`, for which the Ki in test [1] was above 32 µM; in test [2], above 37 µM; on Beta-lactamase, 19.8 µM; in test [3] it was 25.6 µM.

Regarding `OB1OCc2ccc(Oc3cccc(O)c3)cc21`, the Ki was found to be 0.816 µM in test [1] and 3.12 µM in test [3].

For the compound `COc1ccc(Oc2ccc3c(c2)B(O)OC3)cc1`, the Ki was 14.1 µM in test [1], 4.34 µM in test [2], 6 µM at Beta-lactamase and above 46 µM in test [3].

With `NCc1ccc(Oc2ccc3c(c2)B(O)OC3)cc1`, the affinity at Beta-lactamase corresponds to a Ki of 13.3 µM. In other words, the double-digit micromolar range.

For `O=C(O)c1cnc(Oc2ccc3c(c2)B(O)OC3)nc1`, the Ki is above 32 µM in test [1], 14.7 µM in test [2], 0.08 µM on Beta-lactamase and 0.07 µM in test [3].

The compound `O=C(O)c1cccc(Oc2ccc3c(c2)B(O)OC3)c1` came in with a Ki at Beta-lactamase of 1.44 µM.

`CN(C)Cc1ccc(Oc2ccc3c(c2)B(O)OC3)cc1` came in with a Ki at Beta-lactamase of 40.6 µM. This Ki lies about 28-fold higher than the previous one.

Consider `OB1OCc2ccc(Oc3ccccc3)cc21`, for which the inhibition constant (Ki) in test [1] is 1.89 µM; in test [2], 1.02 µM; on Beta-lactamase, 0.71 µM; in test [3], 1.51 µM.

With `Nc1cccc(Oc2ccc3c(c2)B(O)OC3)c1`, the Ki in test [1] worked out at 0.69 µM; in test [2], 1.01 µM; at Beta-lactamase, 2.75 µM; in test [3], 6.09 µM.

As to `OB1OCc2ccc(C(O)c3ccccc3)cc21` (stereo unspecified), the Ki in test [1] is above 32 µM; in test [2] it was above 37 µM; at Beta-lactamase it was 7.28 µM; in test [3] it was 8.42 µM.

In the case of `O=C(ONc1ccccc1)c1ccc2c(c1)B(O)OC2`, the inhibitory constant (Ki) in test [1] was above 32 µM; in test [2], above 37 µM; at Beta-lactamase it was 16 µM; in test [3], 13.8 µM.

For the compound `[O-][S+](c1ccccc1)c1ccc2c(c1)B(O)OC2` (stereo unspecified), the Ki in test [1] is above 32 µM; in test [2], 4.87 µM; at Beta-lactamase, 58 µM; in test [3], 59.3 µM.

Take `O=S(=O)(c1ccccc1)c1ccc2c(c1)B(O)OC2`: the Ki was above 32 µM in test [1], 11.2 µM in test [2], 63.2 µM on Beta-lactamase and 108 µM in test [3].

`Nc1ccc(Oc2ccc3c(c2)B(O)OC3)cc1` displayed a Ki on Beta-lactamase of 8.73 µM.

`O=C(O)c1ccc(Oc2ccc3c(c2)B(O)OC3)cc1` had a Ki at Beta-lactamase of 0.02 µM.

In the case of `O=C(Nc1ccc2c(c1)B(O)OC2)c1ccccc1`, the Ki was above 32 µM in test [1], above 37 µM in test [2], 46.6 µM at Beta-lactamase and above 138 µM in test [3].

On to `OB1OCc2ccc(Oc3cccc(OCc4ccccc4)c3)cc21`, for which the Ki amounted to 8.75 µM in test [1], 1.08 µM in test [2], 2.27 µM on Beta-lactamase and 74.5 µM in test [3].
